Experimental data taken from PMC9245008 (ACS chemical biology, 2022).

Legend:
IRAK4 = molecular target: T1, IRAK4 (Homo sapiens, UniProt Q9NWZ3); experiment: Potency of takinib analogues against IRAK4; format: biochemical
T1 sequence (Q9NWZ3 1-460): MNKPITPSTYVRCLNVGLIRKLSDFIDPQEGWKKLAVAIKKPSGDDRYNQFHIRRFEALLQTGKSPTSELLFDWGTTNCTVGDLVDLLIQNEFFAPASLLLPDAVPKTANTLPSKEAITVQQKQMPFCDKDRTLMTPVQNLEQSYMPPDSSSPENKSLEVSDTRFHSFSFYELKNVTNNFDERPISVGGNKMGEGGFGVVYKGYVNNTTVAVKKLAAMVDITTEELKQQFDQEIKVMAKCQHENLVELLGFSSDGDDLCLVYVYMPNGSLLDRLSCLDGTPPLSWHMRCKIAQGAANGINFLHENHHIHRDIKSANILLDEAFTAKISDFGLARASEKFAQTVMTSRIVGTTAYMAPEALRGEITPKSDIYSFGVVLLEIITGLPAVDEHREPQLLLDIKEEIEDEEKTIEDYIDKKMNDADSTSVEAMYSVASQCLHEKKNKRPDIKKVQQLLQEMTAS

NUAK1 = molecular target: T2, NUAK1 (Homo sapiens, UniProt O60285); experiment: MRC Dundee kinase panel screen at 10 μM; format: biochemical
T2 sequence (O60285 1-661): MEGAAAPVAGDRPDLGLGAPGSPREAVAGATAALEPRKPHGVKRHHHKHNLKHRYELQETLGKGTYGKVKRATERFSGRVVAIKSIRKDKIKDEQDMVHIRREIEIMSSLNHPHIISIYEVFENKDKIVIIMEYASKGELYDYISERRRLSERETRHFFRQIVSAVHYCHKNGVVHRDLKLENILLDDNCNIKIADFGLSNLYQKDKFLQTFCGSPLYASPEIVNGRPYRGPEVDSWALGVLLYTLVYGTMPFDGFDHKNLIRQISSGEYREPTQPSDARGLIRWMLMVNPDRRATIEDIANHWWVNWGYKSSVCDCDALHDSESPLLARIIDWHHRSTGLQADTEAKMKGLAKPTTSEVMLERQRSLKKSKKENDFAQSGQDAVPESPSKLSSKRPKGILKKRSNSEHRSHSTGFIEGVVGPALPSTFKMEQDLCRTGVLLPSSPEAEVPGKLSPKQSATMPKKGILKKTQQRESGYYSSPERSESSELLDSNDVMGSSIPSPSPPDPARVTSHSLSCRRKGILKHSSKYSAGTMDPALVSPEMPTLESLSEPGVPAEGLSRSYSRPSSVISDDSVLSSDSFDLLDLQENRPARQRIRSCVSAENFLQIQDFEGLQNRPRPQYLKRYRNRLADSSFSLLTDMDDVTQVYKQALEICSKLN

IRAK1 = IRAK1 (Homo sapiens, UniProt P51617); experiment: MRC Dundee kinase panel screen at 10 μM; format: biochemical
MAP4K5 = MAP4K5 (Homo sapiens, UniProt Q9Y4K4); experiment: MRC Dundee kinase panel screen at 10 μM; format: biochemical
GCK = molecular target: T3, GCK (Homo sapiens, UniProt Q12851); experiment: Dose–response of top 10 kinase hits; format: biochemical
T3 sequence (Q12851 1-820): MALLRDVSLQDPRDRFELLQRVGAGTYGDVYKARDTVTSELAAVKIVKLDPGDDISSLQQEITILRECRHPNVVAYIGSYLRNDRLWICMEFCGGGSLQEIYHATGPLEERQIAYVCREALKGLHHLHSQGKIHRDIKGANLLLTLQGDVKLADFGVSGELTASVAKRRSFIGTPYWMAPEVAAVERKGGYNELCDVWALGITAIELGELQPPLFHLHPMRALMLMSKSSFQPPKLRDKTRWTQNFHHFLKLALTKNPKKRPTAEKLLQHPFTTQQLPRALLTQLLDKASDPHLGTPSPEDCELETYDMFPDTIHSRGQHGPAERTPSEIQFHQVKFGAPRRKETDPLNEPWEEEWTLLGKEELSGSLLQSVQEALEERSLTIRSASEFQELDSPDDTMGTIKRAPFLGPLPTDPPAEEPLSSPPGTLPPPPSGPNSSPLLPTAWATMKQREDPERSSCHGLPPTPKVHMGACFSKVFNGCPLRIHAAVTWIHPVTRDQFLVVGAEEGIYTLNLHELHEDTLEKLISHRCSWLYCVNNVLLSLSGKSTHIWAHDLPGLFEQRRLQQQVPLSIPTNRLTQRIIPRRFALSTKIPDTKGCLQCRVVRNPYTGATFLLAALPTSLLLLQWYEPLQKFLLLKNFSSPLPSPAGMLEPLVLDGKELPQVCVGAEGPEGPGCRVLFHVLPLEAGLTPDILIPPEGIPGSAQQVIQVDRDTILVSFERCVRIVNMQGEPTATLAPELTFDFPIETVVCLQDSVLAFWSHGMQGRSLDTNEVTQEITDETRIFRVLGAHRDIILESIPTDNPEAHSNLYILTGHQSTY

CAMKKβ−1 = CAMKKβ−1 (Homo sapiens, UniProt Q96RR4); experiment: Dose–response of top 10 kinase hits; format: biochemical; details: read-out: IC50 CAMKKβ−1, n = 2
[1] = test system: TNF expression in THP-1 human macrophages; experiment: Cytokine profile in stimulated THP-1 human macrophages; format: cell-based; details: 10 μM; THP-1 macrophages stimulated with LPS and IFNγ; vs vehicle
[2] = test system: IL-1β expression in THP-1 cells; experiment: Cytokine dose–response curves in THP-1 cells; format: cell-based, human; details: read-out: IC50 IL-1β expression; LPS-stimulated THP-1, 24 h
Procedure, shortened: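 THP-1 cells differentiated with PMA (100 nM) for up to 72 h, then rested 24 h in PMA-free RPMI. Pretreated with test compound (3.2 nM–32 μM) or DMSO vehicle, then stimulated with LPS (10 ng/mL). After 24 h, TNF, IL-6 and IL-1β in supernatant measured by Luminex and expressed as percent of vehicle control; n = 3.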

CIA mouse model = CIA mouse model of inflammatory arthritis; format: in vivo, DBA/1 mice
Procedure, shortened: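 Type II collagen emulsified 1:1 with Freund's complete adjuvant; mice anaesthetised with isoflurane and given intradermal tail-base injections (400 μg collagen total) on days 0 and 21, then randomised by body weight on day 21.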

[3] = 50 mg/kg IP, all joints (paws and knees), vs vehicle

IRAK1, sequence (P51617 whole entry): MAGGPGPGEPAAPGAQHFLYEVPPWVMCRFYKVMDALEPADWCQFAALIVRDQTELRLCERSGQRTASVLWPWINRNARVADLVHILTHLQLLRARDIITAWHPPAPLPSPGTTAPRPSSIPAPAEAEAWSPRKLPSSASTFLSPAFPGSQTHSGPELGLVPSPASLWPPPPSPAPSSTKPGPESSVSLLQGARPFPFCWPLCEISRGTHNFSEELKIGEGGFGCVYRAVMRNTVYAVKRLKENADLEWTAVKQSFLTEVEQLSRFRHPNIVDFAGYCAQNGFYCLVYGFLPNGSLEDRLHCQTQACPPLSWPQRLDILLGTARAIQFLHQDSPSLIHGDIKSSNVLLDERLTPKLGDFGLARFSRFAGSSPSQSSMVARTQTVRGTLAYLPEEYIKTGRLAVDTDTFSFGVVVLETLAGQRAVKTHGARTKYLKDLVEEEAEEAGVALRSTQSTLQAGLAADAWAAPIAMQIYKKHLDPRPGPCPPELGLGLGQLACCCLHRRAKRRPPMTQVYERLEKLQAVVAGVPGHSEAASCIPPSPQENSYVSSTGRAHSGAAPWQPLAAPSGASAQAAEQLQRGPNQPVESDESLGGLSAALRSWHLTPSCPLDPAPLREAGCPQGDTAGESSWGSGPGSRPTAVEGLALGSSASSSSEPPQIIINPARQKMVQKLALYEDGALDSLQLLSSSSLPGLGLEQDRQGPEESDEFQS
CAMKKβ−1, sequence (Q96RR4 whole entry): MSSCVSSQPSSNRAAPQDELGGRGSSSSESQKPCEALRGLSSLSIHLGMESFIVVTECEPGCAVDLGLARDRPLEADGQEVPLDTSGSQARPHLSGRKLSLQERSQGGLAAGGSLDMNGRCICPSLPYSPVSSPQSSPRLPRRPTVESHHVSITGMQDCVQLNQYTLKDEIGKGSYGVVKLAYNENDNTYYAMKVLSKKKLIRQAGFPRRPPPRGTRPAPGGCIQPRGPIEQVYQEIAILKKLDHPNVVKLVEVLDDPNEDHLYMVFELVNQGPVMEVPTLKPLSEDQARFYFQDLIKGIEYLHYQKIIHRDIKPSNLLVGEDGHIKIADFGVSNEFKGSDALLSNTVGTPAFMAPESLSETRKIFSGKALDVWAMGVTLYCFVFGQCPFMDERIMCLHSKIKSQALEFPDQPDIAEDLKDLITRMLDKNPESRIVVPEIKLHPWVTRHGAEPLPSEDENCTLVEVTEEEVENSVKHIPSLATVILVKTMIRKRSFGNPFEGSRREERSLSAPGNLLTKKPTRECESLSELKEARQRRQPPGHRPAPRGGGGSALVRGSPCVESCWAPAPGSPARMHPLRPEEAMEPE
MAP4K5, sequence (Q9Y4K4 whole entry): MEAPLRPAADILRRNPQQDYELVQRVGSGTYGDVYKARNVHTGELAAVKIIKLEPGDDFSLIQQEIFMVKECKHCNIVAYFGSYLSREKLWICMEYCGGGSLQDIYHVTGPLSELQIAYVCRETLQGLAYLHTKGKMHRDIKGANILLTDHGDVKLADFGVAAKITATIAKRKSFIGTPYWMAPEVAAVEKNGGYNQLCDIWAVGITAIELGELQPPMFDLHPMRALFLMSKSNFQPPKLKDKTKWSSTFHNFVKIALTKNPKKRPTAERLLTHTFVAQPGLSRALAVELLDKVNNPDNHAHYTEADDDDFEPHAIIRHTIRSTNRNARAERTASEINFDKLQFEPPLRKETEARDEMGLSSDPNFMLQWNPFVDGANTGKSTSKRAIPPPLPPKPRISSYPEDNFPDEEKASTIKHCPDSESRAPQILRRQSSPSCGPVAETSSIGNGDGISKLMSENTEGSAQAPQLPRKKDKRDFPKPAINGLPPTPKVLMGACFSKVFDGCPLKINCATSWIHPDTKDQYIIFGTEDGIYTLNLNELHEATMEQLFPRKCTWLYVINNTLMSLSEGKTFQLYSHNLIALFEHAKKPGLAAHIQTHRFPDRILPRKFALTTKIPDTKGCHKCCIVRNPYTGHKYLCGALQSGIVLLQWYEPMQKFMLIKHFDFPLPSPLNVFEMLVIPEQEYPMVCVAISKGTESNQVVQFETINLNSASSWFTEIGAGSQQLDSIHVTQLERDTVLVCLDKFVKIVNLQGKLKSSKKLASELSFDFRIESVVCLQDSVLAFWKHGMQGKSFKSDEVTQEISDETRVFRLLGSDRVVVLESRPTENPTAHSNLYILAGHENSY

CCCn1c(NC(=O)c2cccc(C(N)=O)c2)nc2ccc(CN3CCCCC3)cc21 [HS-276]
IRAK4 inhibition in dose–response experiments (IRAK4; Figure 2d): minimal IRAK4 inhibition | Ratio (IRAK4; IRAK4 IC50 over TAK1 IC50): 1000 | IC50 (IRAK4; read-out: IRAK4 IC50): 2500 nM | preference for TAK1 over IRAK4 (IRAK4; selectivity): 1000 fold | enzymatic activity (NUAK1): < 15% | enzymatic activity (IRAK1): < 15% | enzymatic activity (MAP4K5): < 15% | TAK1 more potently inhibited than GCK (GCK; from dose–response IC50 values): 4.1 fold | IC50 (GCK; read-out: IC50 GCK, dose–response, n = 2): 33 nM | IC50 (CAMKKβ−1): 1280 nM | reduction of TNF expression [1]: 11 fold | IC50 [2]: 234 nM | reduction of arthritic clinical score (CIA mouse model; 10 mg/kg QD PO): 18% | reduction of disease clinical score (CIA mouse model; 25 mg/kg IP): 36% | reduction of arthritic clinical score (CIA mouse model; 30 mg/kg QD PO): 35% | disease onset (CIA mouse model; 50 mg/kg IP): significantly delayed disease onset | reduction of mean clinical score (CIA mouse model; 50 mg/kg IP): 85% | reduction of bone resorption score (CIA mouse model; [3]): 87% | reduction of cartilage damage score (CIA mouse model; [3]): 76% | reduction of inflammation score (CIA mouse model; [3]): 62% | reduction of pannus score (CIA mouse model; [3]): 86% | reduction of periosteal bone formation score (CIA mouse model; [3]): 93% | clinical arthritis scores (CIA mouse model; 50 mg/kg, days 26 through 36, vs disease control): significantly reduced | reduction of AUC of clinical arthritis scores (CIA mouse model; 50 mg/kg, vs disease control mice): 85% | disease onset (CIA mouse model; 10 and 30 mg/kg QD PO and 25 mg/kg IP, vs vehicle): did not significantly delay disease onset | disease incidence (CIA mouse model; day 36, 50 mg/kg IP, vehicle 92%): 75%
